We go through 1 compound from ChEMBL document CHEMBL5346963, “Innovative Strategy toward Mutant CFTR Rescue in Cystic Fibrosis: Design and Synthesis of Thiadiazole Inhibitors of the E3 Ligase RNF5” (J Med Chem, 2023).

Active and inactive are the calls of the source. Unless noted, no cut-off for these calls is given here.

The test system of data set [1] is Cystic fibrosis transmembrane conductance regulator (Homo sapiens), P13569 [F508del]. As to the kind of experiment: Corrector activity at CFTR F508del mutant in human CFBE41o- cells assessed as increase in CFTR mutant activity at 5 uM in presence of VX-445 incubated for 24 hrs. It is filed as cell-based. In short, it runs like this:
(§1)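 CFBE41o– cells stably expressing F508del-CFTR and HS-YFP were treated 24 h after seeding; DMSO and VX-809 (1 μM) served as controls. Cells were stimulated 25 min with forskolin (20 μM) plus VX-770 (1 μM). YFP was read for 2 s before and 12 s after iodide injection. Initial slope came from an exponential fit of the final 11 s. Three independent experiments.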

Data set [2] concerns CFBE41o-. As to the kind of experiment: Induction of autophagy in human CFBE41o- cells harbouring CFTR F508del mutant assessed as increase in number of autophagic vacuoles at 5 uM incubated for 24 hrs by confocal microscopy based analysis. It is filed as functional, cell-based. In short, it runs like this:
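CFBE41o– F508del/HS-YFP cells (50,000/well) were treated 24 h with compound (5 μM), VX-809 (1 μM) or DMSO. SAR405 (2 μM) and torin1 (20 nM) were added near the end of incubation. Cells were then loaded with 50 μM MDC in PBS for 10 min at 37 °C, washed, and imaged. MDC spot number was normalized to control. n = 3; ANOVA with Dunnett test.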

Data set [3] concerns CFBE41o-. Description: Antiproliferative activity against human CFBE41o- cells harbouring CFTR F508del mutant/HS-YFP at 5 uM incubated for 48 hrs. It counts as toxicity, cell-based. In short, it runs like this:
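Cells plated at 5000/well and treated after 6 h with compound (5 μM) or DMSO. Cell-covered area was followed by the YFP signal over 48 h on a high-content imager. Means ± SEM, n = 6. Three independent experiments; ANOVA with Dunnett test.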

For data set [4], the target named is Cystic fibrosis transmembrane conductance regulator (Homo sapiens, UniProt P13569, F508DEL). Description: Corrector activity at CFTR F508del mutant in human CFBE41o- cells incubated for 25 mins by microplate reader based analysis. It counts as cell-based. In short, it runs like this:
as §1

For data set [5], the system named is Cystic fibrosis transmembrane conductance regulator (Homo sapiens), P13569 [F508del]. As to the kind of experiment: Corrector activity at CFTR F508del mutant in human CFBE41o- cells assessed as increase in CFTR mutant activity at 5 uM in presence of VX-809 incubated for 24 hrs. It counts as cell-based. The method in brief:
as §1

The nature of data set [6]: Aggregation property of the compound in PBS buffer at pH 7.5 by 1D 1H-NMR analysis. It counts as physicochemical. In short, it runs like this: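 Solubility by 1H 1D NMR and aggregation by WaterLOGSY at 298 K in PBS pH 7.5 with 1 μM ZnCl2, 1 mM DTT, 10% D2O, 1% DMSO-d6. Theoretical concentrations 20, 50 and 100 μM, with 200 μM 4-trifluoromethyl benzoic acid as internal reference. WaterLOGSY: mixing time 1.7 s, relaxation delay 2 s, 256 scans.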

Cystic fibrosis transmembrane conductance regulator (Homo sapiens), P13569 [F508del], sequence (P13569 as listed by the source): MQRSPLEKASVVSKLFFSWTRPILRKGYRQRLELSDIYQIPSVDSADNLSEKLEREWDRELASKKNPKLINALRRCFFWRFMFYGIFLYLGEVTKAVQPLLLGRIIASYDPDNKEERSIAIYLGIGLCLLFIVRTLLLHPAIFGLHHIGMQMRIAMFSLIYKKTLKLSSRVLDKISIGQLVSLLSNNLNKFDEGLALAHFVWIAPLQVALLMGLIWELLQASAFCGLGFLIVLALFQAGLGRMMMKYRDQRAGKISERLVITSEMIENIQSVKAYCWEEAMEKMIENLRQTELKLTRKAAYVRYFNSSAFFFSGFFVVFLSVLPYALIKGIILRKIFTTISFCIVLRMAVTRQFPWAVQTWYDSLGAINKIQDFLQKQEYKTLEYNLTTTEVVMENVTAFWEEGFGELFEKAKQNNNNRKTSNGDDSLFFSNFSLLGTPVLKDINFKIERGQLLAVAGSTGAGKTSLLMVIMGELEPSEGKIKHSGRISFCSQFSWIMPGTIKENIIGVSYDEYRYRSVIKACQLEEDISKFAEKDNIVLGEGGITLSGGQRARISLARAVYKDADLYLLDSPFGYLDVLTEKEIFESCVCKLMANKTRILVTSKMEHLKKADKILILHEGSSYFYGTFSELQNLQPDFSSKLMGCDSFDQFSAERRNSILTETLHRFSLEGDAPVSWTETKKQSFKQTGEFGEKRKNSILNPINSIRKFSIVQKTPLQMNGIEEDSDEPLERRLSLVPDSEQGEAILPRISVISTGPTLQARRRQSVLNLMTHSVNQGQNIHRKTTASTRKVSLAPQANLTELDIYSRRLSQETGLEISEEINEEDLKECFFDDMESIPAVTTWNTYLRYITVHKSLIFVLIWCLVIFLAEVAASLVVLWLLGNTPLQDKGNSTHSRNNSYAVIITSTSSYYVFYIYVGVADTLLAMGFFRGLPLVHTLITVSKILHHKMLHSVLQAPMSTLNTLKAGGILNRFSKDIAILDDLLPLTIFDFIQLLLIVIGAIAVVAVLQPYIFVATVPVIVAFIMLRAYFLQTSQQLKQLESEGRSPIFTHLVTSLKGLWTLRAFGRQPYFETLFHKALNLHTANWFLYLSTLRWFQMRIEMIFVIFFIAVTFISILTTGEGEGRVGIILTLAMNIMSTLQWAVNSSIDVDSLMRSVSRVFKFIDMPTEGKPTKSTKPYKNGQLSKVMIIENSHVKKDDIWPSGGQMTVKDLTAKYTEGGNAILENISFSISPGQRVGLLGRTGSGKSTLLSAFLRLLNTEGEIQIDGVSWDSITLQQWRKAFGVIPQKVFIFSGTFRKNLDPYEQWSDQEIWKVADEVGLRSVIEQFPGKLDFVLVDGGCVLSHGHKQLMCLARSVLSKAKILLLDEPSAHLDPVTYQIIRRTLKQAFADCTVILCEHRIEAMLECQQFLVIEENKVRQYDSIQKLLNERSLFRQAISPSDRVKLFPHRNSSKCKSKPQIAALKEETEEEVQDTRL
Cystic fibrosis transmembrane conductance regulator, sequence (P13569 as listed by the source): as above

As to `Cc1ns/c(=N\C(=N\c2ccccc2)c2ccccc2)n1Cc1ccccc1`, the result (in data set [1]; in the data set with CFBE41o- [2]; in data set [5]) was Active. Further, the values for the Activity entry (in the data set on CFBE41o- [3]; in data set [6]) were “Non-Toxic” and “Not Active”, respectively. The EC50 (in general, the concentration needed to bring the measured effect to its halfway point) in data set [4] turned out to be 2600 nM.
